# ARFGAP1 inh: inhibits rat ARF GTPase activating protein 1; AID 651572; Q62848; 0.26% of 360,000 active; inhibition, % at 16.5 µM; Arfgap1-stimulated ARF1 GTP hydrolysis, GDP FP detection;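 active = inhibition above a per-plate limit, mean inhibition of low control wells plus 3 SD, cut at about 25% in these data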;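 note: 0% = DMSO wells with enzyme and 100% = wells lacking Arfgap1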
#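 Material – truncated rat Arfgap1 GAP domain · Buffer or medium – HEPES-based buffer, pH 7.5 · Reagent – human ARF1(Δ1-17)-GTP substrate · Dosing – 16.5 µM single point, 1.26% DMSO · Schedule – GTP hydrolysis reaction 2 h at 25 °C · Technique – GDP detection by fluorescence polarization · Benchmarks – No-Arfgap1 wells (100%) versus DMSO full-reaction wells (0%) · Repeats – single replicate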
# LANA-H2B inh: blocks KSHV LANA binding to histone H2A/H2B | Q9QR71 | cell-free LANA-H2A/H2B peptide, fluorescence polarization | inhibition, % (test concentration not listed) | 0.6% of 320,000 active; in the data active = inhibition mostly above about 10%, no sharp cut-off; inactive = mostly below about 6.7%
# procasp7 counter: counter-screen for procaspase-3 activators: activators of human procaspase-7; 0.093% of 330,000 active; activation, % at 8.5 µM; recombinant procaspase-7, Ac-DEVD-pNA absorbance 405 nm; D23A/D198A/D206A triple mutant, cannot self-cleave; scale: DMSO 0, 5 µM enzyme 100;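 active = percent activation above the screen-wide mean plus 3 SD, cut at about 25% in these data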
# Target sequence (P55210 whole entry D23A/D198A/D206A): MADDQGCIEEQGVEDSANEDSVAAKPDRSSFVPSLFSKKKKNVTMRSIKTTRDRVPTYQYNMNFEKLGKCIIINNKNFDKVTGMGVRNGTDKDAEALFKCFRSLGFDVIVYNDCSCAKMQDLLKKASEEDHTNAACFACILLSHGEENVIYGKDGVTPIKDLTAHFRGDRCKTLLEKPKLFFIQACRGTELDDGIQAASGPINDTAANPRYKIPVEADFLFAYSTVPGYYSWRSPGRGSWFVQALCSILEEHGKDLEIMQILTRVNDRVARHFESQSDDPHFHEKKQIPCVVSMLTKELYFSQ
#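 Assay system: Uncleavable procaspase-7 mutant enzyme / Input: 2 µM procaspase-7 mutant as dispensed / Dosing: single nominal 8.5 µM compound dose, 0.8% DMSO final / Timing: 1 h enzyme–compound preincubation and 2 h substrate reaction, both 25 °C / Detection: p-Nitroaniline absorbance at 405 nm, read at 0 and 120 min / Replication: singlicate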
# proCasp3 act: activators of human procaspase-3; 0.11% of 330,000 active; recombinant procaspase-3 D3A, Ac-DEVD-pNA absorbance 405 nm; activation, % at 8.5 µM;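 active = activation above the mean of all tested compounds plus 3 SD, cut at about 21% in these data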;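 note: 0% = DMSO alone and 100% = DMSO wells spiked with extra 5 µM PC-3 D3A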
# Target sequence (P42574 whole entry D9A/D28A/D175A): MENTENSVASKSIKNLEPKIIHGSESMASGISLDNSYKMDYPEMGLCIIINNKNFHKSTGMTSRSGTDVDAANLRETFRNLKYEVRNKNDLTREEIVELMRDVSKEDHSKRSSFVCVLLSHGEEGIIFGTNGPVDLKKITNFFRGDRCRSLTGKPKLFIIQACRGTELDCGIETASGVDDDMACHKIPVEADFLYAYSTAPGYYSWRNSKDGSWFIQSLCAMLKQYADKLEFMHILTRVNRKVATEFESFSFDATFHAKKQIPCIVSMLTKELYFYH
#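 Test system: Procaspase-3 D3A mutant; medium: Zinc-free HEPES/NaCl buffer with 0.01% Triton X-100 at pH 7.4; reagent: DEVD-pNA substrate; doses: one concentration, 8.5 µM nominal, 0.8% DMSO; times: 1 h preincubation plus 2 h reaction at 25 °C; signal: Epi-absorbance at 405 nm of released p-nitroaniline, 0 and 120 min; replicates: singlicate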
# ASAP1 GAP inh: blocks human ASAP1-stimulated Arf1 GTP hydrolysis | inhibition, % at 16.5 µM | AID 624377 | GDP FP detection | Q9ULH1 | 0.19% of 360,000 active; in the data active = inhibition above about 25%;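 note: 0% = vehicle with enzyme and substrate and 100% = no enzyme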
# CR mimetic SO: caloric restriction mimetics inhibiting age-related superoxide in yeast | S. cerevisiae aged cells, superoxide DHE fluorescence; active compounds read low | superoxide response (% of plate mean), % at 10 µM | 0.18% of 330,000 active;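 active = superoxide response under a set limit, about three screen SD below normal, cut at about 65% in these data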;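 note: yeast aged for seven days with compound at 30 °C before DHE staining; 100% = average MFI of all compound-treated wells on the plate with controls excluded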
# PC3 dual counter: activates human procaspase-3, dual activator counter-screen; 290 tested, under 10 active; recombinant PC-3 D3A, Ac-DEVD-pNA absorbance 405 nm; aspartates 9, 28, 175 changed to alanine; 100% = enzyme control; shares compounds with procasp7 counter; activation, % at 8.5 µM;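 active = mean percent activation across triplicates above a set limit taken from the earlier primary procaspase-3 screen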;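 note: 0% = DMSO wells and 100% = DMSO wells with 5 µM added PC-3 D3A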
# Procasp7 act: confirmation of dual procaspase activators: human procaspase-7 activation; shares compounds with procasp7 counter; recombinant procaspase-7, Ac-DEVD-pNA absorbance 405 nm; D23A/D198A/D206A mutant that cannot self-cleave; activation, % at 8.5 µM; 290 tested, under 10 active;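 active = mean activation above a set limit carried over from the earlier primary screen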;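 note: 0% = DMSO only and 100% = DMSO with added 5 µM PC-7 enzyme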
# An asterisk follows results filed as active; . = no result shown. Compounds with a hit are over-represented: about 1.2% of the library has one in this group of screens.
SMILES,ARFGAP1 inh,LANA-H2B inh,procasp7 counter,proCasp3 act,ASAP1 GAP inh,CR mimetic SO,PC3 dual counter,Procasp7 act
COc1ccccc1C(=O)OCCNC(=O)Cn1cnc2c1c(=O)n(C)c(=O)n2C,5,11,4,-6,-1,88,.,.
CN(C)c1ccc(-c2nn3c(-c4ccccc4Cl)nnc3s2)cc1,-1,-1,34*,-3,9,98,-29,-35
CCCCCCc1cc2cc(S(=O)(=O)c3ccc(C)cc3)c(=O)oc2cc1O,-2,2,31*,86*,6,110,-29,-35
COc1c2ccccc2c(OC)c2ccccc12,1,-4,63*,81*,4,113,-30,-34
S=C(Cc1cccnc1)N1CCOCC1,.,-5,-18,-9,.,94,.,.
COc1ccc(/C=C2/CCC(CN3CCOCC3)C2=O)cc1 (stereo not drawn),11,.,.,.,7,.,.,.
Cc1ccc2c(c1)N(C(=O)CCC(=O)NCc1cccc(F)c1)CCO2,18,3,7,9,-3,105,.,.
Cc1ccc(C(=O)COC(=O)c2ccco2)cc1C,6,-4,-2,-8,-7,90,.,.
CCOC(=O)N1CCC(N2C(=O)c3ccc(C(=O)Nc4cccc(OC)c4)cc3C2=O)CC1,-4,0,-5,3,-8,96,.,.
COc1ccccc1[C@H]1C(c2ccccc2)=NN(c2ccccc2)[C@@H]1CO,.,.,50*,25*,.,80,-28,-36
CC1=C/C(=C\C=C(C#N)C#N)N(C)c2ccccc21,3,-8,-1,-1,-13,98,.,.
N#Cc1c(N)nc2c(c1-c1ccc3c(c1)OCO3)CCc1ccccc1-2,-1,1,30*,16,-6,97,-30,-34
COc1ccc(Nc2ncc(C(=O)N3CCN(c4ccc(F)cc4)CC3)c3ccccc23)cc1,3,-9,27*,13,2,84,8,0
Cc1ccc2c(c1)N(CC(=O)N1CCCC1)C(=O)c1cccnc1O2,1,-5,-3,-12,18,113,.,.
O=c1[nH]c(N/N=C/c2ccc(O)cc2)nc2ccccc12,12,8,34*,27*,5,102,-2,-1
C[C@@H]1C(c2cccc(Cl)c2)=NN(c2ccccc2)[C@H]1C(=O)N1CCOC1=O,3,.,30*,7,6,92,-30,-36
O=C(O)/C=C/C(=O)OC1CC2CCC1C2 (stereo not drawn),4,11,3,5,-21,103,.,.
Cc1cc(C)c(S(=O)(=O)c2ccccc2Cl)c(Cl)n1,-21,2,-2,-7,-1,86,.,.
CN(Cc1ccncc1)C(=O)[C@@H]1CCCN1C(=O)[C@@H]1CCCN1,4,.,.,.,8,.,.,.
COc1cc(/C=N/NC(=O)CCN2CCN(c3ccccc3)CC2)cc(OC)c1OC,15,0,6,-1,4,110,.,.
O=C(Cn1c2ccccc2c(=O)c2ccccc21)Nc1cccc(F)c1,6,-2,93*,50*,4,89,-28,-38
Cc1cc2oc(=O)cc(CN(C)Cc3cccc(F)c3)c2cc1C,1,2,0,-3,3,102,.,.
O=C(NC1CCSC1=O)C1CCCCC1 (stereo not drawn),4,1,3,1,3,94,.,.
COc1ccc(-c2nc3ccccc3nc2-c2ccc(OC)cc2)cc1,4,-5,33*,32*,3,100,-30,-36
COc1ccc(NC(=O)NNC(=O)c2ccc3ccccc3c2O)c(OC)c1,6,2,-5,9,-2,106,.,.
SMILES,ARFGAP1 inh,LANA-H2B inh,procasp7 counter,proCasp3 act,ASAP1 GAP inh,CR mimetic SO,PC3 dual counter,Procasp7 act
COC(=O)C1=C(C)NC(=O)NC1c1ccc(N2CCC(c3ccccc3)=N2)cc1 (stereo not drawn),1,1,38*,85*,2,103,-30,-35
COc1ccc(C2CC(c3ccc(C(F)(F)F)cc3)=NN2c2ccc(S(N)(=O)=O)cc2)cc1 (stereo not drawn),18,.,28*,23*,23,77,-31,-36
CCN(CC)c1ccc(C(=O)OCc2cc(=O)oc3cc(O)ccc23)cc1,12,-1,40*,32*,-5,106,0,0
O=C(NNC(=O)C1CC(c2cccnc2)=NO1)Nc1ccccc1F (stereo not drawn),1,0,26*,-3,-7,96,1,3
CSc1nnc(-c2cc3c(s2)-c2ccccc2CC3)o1,-2,0,33*,-28,13,88,-28,-28
COc1cccc2cc(-c3nc(-c4cccs4)cs3)c(=O)oc12,3,-3,65*,17,-10,102,13,4
O=S(=O)(NC1CCCCC1)c1cccs1,3,-5,0,9,-4,103,.,.
O=C(NNC(=O)c1cc2cc3ccccc3nc2s1)c1cccc(C(F)(F)F)c1,-3,-2,26*,0,2,106,-23,-19
Cc1c(Cc2ccccc2)c(=O)oc2cc(O)cc(O)c12,8,6,26*,21,8,105,-28,-34
Cc1cccc(C2=NN(c3ccc(Br)cc3)[C@@H](C(=O)N3CCOC3=O)[C@@H]2c2ccccc2)c1,.,.,32*,20,.,99,-30,-33
Cc1ccc2sc(NC(=O)CSc3nc(C)cc(C)c3C#N)nc2c1,-2,-1,42*,18,-13,91,-30,-36
